In ChEMBL document CHEMBL2010673, “Structure-activity relationship of pyrrole based S-nitrosoglutathione reductase inhibitors: carboxamide modification” (Bioorg Med Chem Lett, 2012):
Active and inactive are the calls of the source. The calls are words filed in the database; no cut-off is given here.

Columns and labels:
Mus musculus [1] = experiment: Toxicity in CD1 mouse assessed as adverse effect in spleen at 50 mg/kg, iv qd administered for 5 days; assay type: organism-based; set-up: dose 50 mg/kg, route intravenous; conditions: in vivo, 120 h
Outline: (§1)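 Male CD-1 mice dosed IV once daily for 5 days at 1, 10 or 50 mg/kg. Toxicity judged by histology of liver, spleen and thymus, and a no-observed-adverse-effect level (NOAEL) derived from the study.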

Mus musculus [2] = experiment: Toxicity in CD1 mouse assessed as adverse effect in thymus at 50 mg/kg, iv qd administered for 5 days; assay type: organism-based; set-up: dose 50 mg/kg, route intravenous; conditions: in vivo, 120 h; outline: as §1
[3] = molecular target: Galanin receptor type 2 (Homo sapiens) (UniProt O43603); experiment: Inhibition of GAL2 receptor at 10 uM by radioligand displacement assay
Outline: (§2)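 Off-target radioligand binding panel. Test compound at 10 µM. Each assay had at least 6 control wells, with or without vehicle, for soluble compounds. Values are percent inhibition of radioligand binding. ≥50% inhibition was scored as a positive response.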

Mus musculus [4] = experiment: Toxicity in CD1 mouse assessed as adverse effect in liver at 50 mg/kg, iv qd administered for 5 days; assay type: organism-based; set-up: dose 50 mg/kg, route intravenous; conditions: in vivo, 120 h; outline: as §1
[5] = Toxicity in iv dosed CD1 mouse administered qd for 5 days; assay type: organism-based; conditions: in vivo; outline: as §1
[6] = molecular target: Neuropeptide Y receptor type 2 (Homo sapiens) (UniProt P49146); experiment: Inhibition of Y2 receptor at 10 uM by radioligand displacement assay; outline: as §2
Mus musculus [7] = experiment: Antiasthamatic activity against ovalbumin-induced asthma in ovalbumin-sensitized BALB/c mouse assessed as inhibition of methacholine-induced eosinophil infiltration in bronchoalveolar lavage fluid at 1 mg/kg, iv administered 24 hrs prior to methacholine-challenge by light microscopy; assay type: functional, organism-based; set-up: dose 1 mg/kg; conditions: Lung
Outline: (§3)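 Mice made asthmatic by ovalbumin exposure. A single 1 mg/kg IV dose was given 24 h before aerosolized methacholine challenge. Controls received IV PBS vehicle or three inhaled doses of Combivent (5.2 mg/kg albuterol + 0.9 mg/kg ipratropium) at 48, 24 and 1 h before challenge. Bronchoconstriction was read by whole-body plethysmography, and eosinophils were counted in BALF. Data are mean ± SEM, 10 mice per group.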

Mus musculus [8] = experiment: Toxicity in CD1 mouse assessed as adverse effect in thymus iv qd administered for 5 days; conditions: in vivo, 120 h
Mus musculus [9] = experiment: Toxicity in CD1 mouse assessed as adverse effect in thymus at 10 mg/kg, iv qd administered for 5 days; assay type: organism-based; set-up: dose 10 mg/kg, route intravenous; conditions: in vivo, 120 h; outline: as §1
[10] = molecular target: B2 bradykinin receptor (Homo sapiens) (UniProt P30411); experiment: Inhibition of B2 receptor at 10 uM by radioligand displacement assay; outline: as §2
[11] = Inhibition of Smt-tagged S-nitrosoglutathione reductase expressed in Escherichia coli using […] as substrate for 3 mins by spectrophotometric analysis; conditions: read-out: IC50
Mus musculus [12] = experiment: Toxicity in CD1 mouse assessed as adverse effect in liver at 10 mg/kg, iv qd administered for 5 days; assay type: organism-based; set-up: dose 10 mg/kg, route intravenous; conditions: in vivo, 120 h; outline: as §1
[13] = molecular target: Adenosine receptor A2a (Homo sapiens) (UniProt P29274); experiment: Inhibition of adenosine A2a receptor at 10 uM by radioligand displacement assay; outline: as §2
[14] = molecular target: 5-hydroxytryptamine receptor 3A (Homo sapiens) (UniProt P46098); experiment: Inhibition of 5HT3 receptor at 10 uM by radioligand displacement assay; outline: as §2
Mus musculus [15] = experiment: Antiasthamatic activity against ovalbumin-induced asthma in ovalbumin-sensitized BALB/c mouse assessed as inhibition of methacholine-induced bronchoconstriction at 1 mg/kg, iv administered 24 hrs prior to methacholine-challenge by plethysmography; assay type: functional, organism-based; set-up: dose 1 mg/kg; outline: as §3
[16] = molecular target: 5-hydroxytryptamine receptor 1B (Homo sapiens) (UniProt P28222); experiment: Inhibition of 5HT1b receptor at 10 uM by radioligand displacement assay; outline: as §2
[17] = Inhibition of alpha2 adrenergic receptor at 10 uM by radioligand displacement assay
Outline: (§4)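 Off-target panel: radioligand binding to each receptor, channel or transporter with test compound at 10 µM; activity reported as percent inhibition of specific binding. At least 6 control wells with or without vehicle per assay. Inhibition of 50% or greater counted as a positive response.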

[18] = Inhibition of sst receptor at 10 uM by radioligand displacement assay; outline: as §4
[19] = molecular target: Melanocortin receptor 4 (Homo sapiens) (UniProt P32245); experiment: Inhibition of MC4 receptor at 10 uM by radioligand displacement assay; outline: as §2
[20] = molecular target: Type-1 angiotensin II receptor (Homo sapiens) (UniProt P30556); experiment: Inhibition of AT1 receptor at 10 uM by radioligand displacement assay; outline: as §2
[21] = molecular target: Kappa-type opioid receptor (Homo sapiens) (UniProt P41145); experiment: Inhibition of Kappa opioid receptor at 10 uM by radioligand displacement assay; outline: as §2
[22] = molecular target: Beta-2 adrenergic receptor (Homo sapiens) (UniProt P07550); experiment: Inhibition of Beta2 adrenergic receptor at 10 uM by radioligand displacement assay; outline: as §2
Mus musculus [23] = experiment: Toxicity in CD1 mouse assessed as adverse effect in spleen at 10 mg/kg, iv qd administered for 5 days; assay type: organism-based; set-up: dose 10 mg/kg, route intravenous; conditions: in vivo, 120 h; outline: as §1
[24] = molecular target: Mu-type opioid receptor (Homo sapiens) (UniProt P35372); experiment: Inhibition of Mu opioid receptor at 10 uM by radioligand displacement assay; outline: as §2
Mu-type opioid receptor (Homo sapiens), sequence (P35372 whole entry): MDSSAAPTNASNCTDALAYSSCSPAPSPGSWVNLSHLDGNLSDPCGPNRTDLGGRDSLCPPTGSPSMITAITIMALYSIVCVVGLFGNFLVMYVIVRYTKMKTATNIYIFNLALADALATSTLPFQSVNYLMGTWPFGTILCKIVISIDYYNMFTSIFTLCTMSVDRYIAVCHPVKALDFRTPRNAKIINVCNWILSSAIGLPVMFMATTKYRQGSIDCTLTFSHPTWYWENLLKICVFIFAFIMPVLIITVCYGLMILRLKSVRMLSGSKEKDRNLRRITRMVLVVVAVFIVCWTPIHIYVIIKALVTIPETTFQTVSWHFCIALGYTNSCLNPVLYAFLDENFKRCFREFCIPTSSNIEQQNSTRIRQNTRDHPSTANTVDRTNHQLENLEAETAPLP

B2 bradykinin receptor (Homo sapiens), sequence (P30411 whole entry): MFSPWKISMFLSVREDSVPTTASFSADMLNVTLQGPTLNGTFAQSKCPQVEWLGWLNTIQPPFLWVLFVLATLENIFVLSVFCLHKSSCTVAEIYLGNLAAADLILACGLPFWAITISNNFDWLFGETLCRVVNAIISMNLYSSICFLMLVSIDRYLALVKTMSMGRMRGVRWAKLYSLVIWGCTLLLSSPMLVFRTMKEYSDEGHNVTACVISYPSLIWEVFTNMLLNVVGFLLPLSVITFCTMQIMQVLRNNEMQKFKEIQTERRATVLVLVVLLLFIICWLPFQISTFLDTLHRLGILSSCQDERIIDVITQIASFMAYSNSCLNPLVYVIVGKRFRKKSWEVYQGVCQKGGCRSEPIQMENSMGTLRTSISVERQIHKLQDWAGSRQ
Melanocortin receptor 4 (Homo sapiens), sequence (P32245 whole entry): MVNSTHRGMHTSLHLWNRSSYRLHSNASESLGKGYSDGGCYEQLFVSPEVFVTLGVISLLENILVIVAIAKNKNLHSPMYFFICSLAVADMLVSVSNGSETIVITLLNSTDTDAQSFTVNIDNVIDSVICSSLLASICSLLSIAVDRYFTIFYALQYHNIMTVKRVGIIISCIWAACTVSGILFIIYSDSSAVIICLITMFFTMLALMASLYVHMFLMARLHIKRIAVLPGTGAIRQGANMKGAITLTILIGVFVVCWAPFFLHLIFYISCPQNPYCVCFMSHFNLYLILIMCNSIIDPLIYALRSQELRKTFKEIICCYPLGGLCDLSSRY
Type-1 angiotensin II receptor (Homo sapiens), sequence (P30556 whole entry): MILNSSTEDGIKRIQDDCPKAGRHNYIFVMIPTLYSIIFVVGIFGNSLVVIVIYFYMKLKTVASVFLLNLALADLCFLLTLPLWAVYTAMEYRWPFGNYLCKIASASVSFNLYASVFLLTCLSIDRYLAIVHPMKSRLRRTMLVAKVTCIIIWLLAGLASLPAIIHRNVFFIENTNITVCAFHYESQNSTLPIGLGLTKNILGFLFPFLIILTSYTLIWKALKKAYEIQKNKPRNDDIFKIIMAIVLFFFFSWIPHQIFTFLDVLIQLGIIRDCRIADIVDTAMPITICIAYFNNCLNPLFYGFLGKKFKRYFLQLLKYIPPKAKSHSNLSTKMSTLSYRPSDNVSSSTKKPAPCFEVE
Adenosine receptor A2a (Homo sapiens), sequence (P29274 whole entry): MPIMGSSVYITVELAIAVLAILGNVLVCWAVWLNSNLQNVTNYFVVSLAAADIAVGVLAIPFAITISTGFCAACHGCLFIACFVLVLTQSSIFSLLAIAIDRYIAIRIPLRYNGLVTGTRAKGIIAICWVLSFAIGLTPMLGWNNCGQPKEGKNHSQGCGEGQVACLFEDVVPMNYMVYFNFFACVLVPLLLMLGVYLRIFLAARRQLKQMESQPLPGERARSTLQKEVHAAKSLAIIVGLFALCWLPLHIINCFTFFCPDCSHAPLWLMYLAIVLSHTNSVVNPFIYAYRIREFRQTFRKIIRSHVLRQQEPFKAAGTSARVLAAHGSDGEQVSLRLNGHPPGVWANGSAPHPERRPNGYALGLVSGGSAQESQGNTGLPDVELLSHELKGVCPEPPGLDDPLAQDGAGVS
5-hydroxytryptamine receptor 3A (Homo sapiens), sequence (P46098 whole entry): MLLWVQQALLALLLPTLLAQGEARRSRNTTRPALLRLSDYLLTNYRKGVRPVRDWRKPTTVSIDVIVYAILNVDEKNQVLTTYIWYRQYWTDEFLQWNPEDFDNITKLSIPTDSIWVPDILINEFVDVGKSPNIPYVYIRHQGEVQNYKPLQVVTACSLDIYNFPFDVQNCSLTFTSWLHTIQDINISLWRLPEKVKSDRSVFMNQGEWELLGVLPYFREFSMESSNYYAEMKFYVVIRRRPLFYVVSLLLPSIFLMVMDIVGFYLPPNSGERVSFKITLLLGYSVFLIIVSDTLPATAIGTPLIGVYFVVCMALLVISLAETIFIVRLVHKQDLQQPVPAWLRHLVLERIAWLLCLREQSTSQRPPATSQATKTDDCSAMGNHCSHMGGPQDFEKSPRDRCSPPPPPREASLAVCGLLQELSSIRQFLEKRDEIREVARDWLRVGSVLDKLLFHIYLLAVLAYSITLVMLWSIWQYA
Neuropeptide Y receptor type 2 (Homo sapiens), sequence (P49146 whole entry): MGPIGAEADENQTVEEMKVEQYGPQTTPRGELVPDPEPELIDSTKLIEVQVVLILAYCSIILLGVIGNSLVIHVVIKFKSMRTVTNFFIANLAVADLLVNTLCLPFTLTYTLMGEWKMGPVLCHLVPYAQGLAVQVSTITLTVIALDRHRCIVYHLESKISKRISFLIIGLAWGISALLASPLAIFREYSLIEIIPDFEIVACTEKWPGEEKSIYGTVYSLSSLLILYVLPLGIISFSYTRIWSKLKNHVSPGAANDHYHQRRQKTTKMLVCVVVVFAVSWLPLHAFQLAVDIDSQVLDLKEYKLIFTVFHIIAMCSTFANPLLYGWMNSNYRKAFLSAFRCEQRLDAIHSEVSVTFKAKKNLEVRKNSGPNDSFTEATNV
Galanin receptor type 2 (Homo sapiens), sequence (O43603 whole entry): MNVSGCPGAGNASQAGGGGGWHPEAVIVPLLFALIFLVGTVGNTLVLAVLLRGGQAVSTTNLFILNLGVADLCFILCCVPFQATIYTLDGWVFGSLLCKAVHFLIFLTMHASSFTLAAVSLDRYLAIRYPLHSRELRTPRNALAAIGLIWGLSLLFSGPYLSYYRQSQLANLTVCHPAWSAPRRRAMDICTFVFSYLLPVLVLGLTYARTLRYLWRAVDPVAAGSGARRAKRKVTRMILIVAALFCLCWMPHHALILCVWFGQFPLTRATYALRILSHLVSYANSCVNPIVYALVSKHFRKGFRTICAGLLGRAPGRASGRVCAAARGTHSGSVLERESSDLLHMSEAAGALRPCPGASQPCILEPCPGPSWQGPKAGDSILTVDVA
Kappa-type opioid receptor (Homo sapiens), sequence (P41145 whole entry): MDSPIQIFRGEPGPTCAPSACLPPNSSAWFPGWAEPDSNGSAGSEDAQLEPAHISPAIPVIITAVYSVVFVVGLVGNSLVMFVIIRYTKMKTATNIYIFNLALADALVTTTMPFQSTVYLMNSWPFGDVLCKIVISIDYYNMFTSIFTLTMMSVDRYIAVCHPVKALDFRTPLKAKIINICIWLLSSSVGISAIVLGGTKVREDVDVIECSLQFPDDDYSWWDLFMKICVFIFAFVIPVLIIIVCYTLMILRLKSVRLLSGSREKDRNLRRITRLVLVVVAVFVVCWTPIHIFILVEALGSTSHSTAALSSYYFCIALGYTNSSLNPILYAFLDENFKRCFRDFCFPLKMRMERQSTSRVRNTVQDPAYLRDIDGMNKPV
5-hydroxytryptamine receptor 1B (Homo sapiens), sequence (P28222 whole entry): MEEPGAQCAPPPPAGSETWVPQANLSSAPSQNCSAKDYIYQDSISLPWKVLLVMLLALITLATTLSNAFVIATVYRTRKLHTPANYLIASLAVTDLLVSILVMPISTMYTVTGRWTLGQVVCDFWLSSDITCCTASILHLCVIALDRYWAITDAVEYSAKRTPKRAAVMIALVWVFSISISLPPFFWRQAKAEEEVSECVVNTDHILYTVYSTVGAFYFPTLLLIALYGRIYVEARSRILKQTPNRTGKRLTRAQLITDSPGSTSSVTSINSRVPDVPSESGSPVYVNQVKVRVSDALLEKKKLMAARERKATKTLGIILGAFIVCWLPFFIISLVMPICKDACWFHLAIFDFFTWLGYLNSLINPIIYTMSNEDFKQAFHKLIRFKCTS
Beta-2 adrenergic receptor (Homo sapiens), sequence (P07550 whole entry, looked up): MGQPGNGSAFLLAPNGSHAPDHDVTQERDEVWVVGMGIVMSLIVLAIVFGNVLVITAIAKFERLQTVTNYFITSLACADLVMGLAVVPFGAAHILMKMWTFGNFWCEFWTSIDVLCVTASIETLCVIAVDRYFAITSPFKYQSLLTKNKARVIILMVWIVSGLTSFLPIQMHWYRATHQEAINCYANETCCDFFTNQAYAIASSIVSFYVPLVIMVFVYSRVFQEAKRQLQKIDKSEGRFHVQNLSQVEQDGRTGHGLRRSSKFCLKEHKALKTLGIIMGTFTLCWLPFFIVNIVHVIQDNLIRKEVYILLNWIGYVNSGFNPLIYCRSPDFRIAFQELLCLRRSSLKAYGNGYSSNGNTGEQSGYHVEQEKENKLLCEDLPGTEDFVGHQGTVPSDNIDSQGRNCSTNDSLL

Row | Compound | inhibition [3] | inhibition [6] | inhibition [10] | IC50 [11] | inhibition [13] | inhibition [14] | inhibition [16] | inhibition [17] | inhibition [18] | inhibition [19] | inhibition [20] | inhibition [21] | inhibition [22] | inhibition [24] | further results
1 | Cc1cc(NS(C)(=O)=O)ccc1-n1c(CCC(=O)O)ccc1-c1ccc(-n2ccnc2C)s1 | inactive | inactive | inactive | 0.043 µM | inactive | inactive | inactive | inactive | inactive | inactive | inactive | inactive | inactive | inactive | Activity (Mus musculus [1]): Toxic; Activity (Mus musculus [2]): Toxic; Activity (Mus musculus [4]): Toxic; NOAEL at 120 h [5]: 1 mg/kg/day; Activity (Mus musculus [7]): Active; Activity (Mus musculus [8]): Toxic; Activity (Mus musculus [9]): Toxic; Activity (Mus musculus [12]): Toxic; Activity (Mus musculus [15]): Active; Activity (Mus musculus [23]): Toxic
2 | Cc1cc(NS(C)(=O)=O)ccc1-n1c(CCC(=O)O)ccc1-c1ccc(-n2ccnc2)cc1 | inactive | inactive | inactive | 0.029 µM | inactive | inactive | inactive | inactive | inactive | inactive | inactive | inactive | inactive | inactive | –
